From PubChem
STAT1 blocker: reduces IFN-gamma driven STAT1 reporter signal; AID 920; inhibition, % at 5.5 µM; NIH 3T3 STAT1-luciferase reporter, luminescence; actives 0.35% (n = 200,000);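 active = inhibition above a set limit, the mean inhibition across all tested compounds plus 3 SD, cut at about 34% in these data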
L929 necroptosis: L929 zVAD cell death inhibition | actives 0.38% (n = 220,000) | viability rescue, % at 10 µM | L929 zVAD necroptosis rescue, ATP luminescence, 24 h; with zVAD 60 µM;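 active = activation, scaled between plate controls, above about 75%, limit read from the data; inactive = activation under that limit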
TNF necrop inh: inhibitors of TNF-alpha induced necroptosis in Jurkat FADD-/- cells | Jurkat FADD-/- TNF necroptosis rescue, ATP luminescence, 24 h; 0 = TNF only, 100 = no-TNF cells | activation (protection from cell death), % at 10 µM | actives 0.068% (n = 220,000) | AID 463075;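 active = activation, meaning protection from cell death, of at least 50% relative to plate controls; inactive = activation below 50%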;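 note: necroptosis triggered by 40 ng/mL TNF-alpha added together with compound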
STAT3 act: STAT3 signaling activation | U3A cells, IL-6 STAT3-luciferase reporter, luminescence; 100% = signal with IL-6 EC80 alone | activation (% of control), % at 5.6 µM | actives 0.91% (n = 190,000) | AID 871;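 active = activation above the screen-wide mean of compound activation plus 3 SD, cut at about 130% in these data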
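System – human U3A cells carrying STAT3-luciferase construct · Probe or stimulus – Interleukin-6, 33 ng/mL · Schedule – compound 1 h, then IL-6 6 h at 37 °C · Signal – luminescence from STAT3-driven luciferase reporter · Evaluation – percent of IL-6-only median luminescence · Benchmarks – IL-6-only high control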
STAT3 inh-1: reduces IL-6 driven STAT3 reporter signal; actives 0.89% (n = 190,000); AID 862; U3A cells, IL-6 STAT3-luciferase reporter, luminescence; host cell line lacks STAT1; inhibition, % at 5.5 µM;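 active = inhibition above the mean inhibition across all screened compounds plus 3 SD, cut at about 44% in these data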
STAT3 inh-2: STAT3 inhibition, confirmation assay. shares compounds with STAT3 inh-1. inhibition, % at 5.7 µM. actives 45% (n = 1,200). U3A cells, IL-6 STAT3 luciferase reporter, luminescence; cell line lacks STAT1. AID 1265;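 active = inhibition above the hit cutoff computed for the primary STAT3 screen, cut at about 44% in these data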
NFkB inh 2: counter-screen for STAT3 inhibitors: NF-kappaB inhibition; shares compounds with STAT3 inh-1; HEK293T NF-kB luciferase reporter, TNF-alpha induced; inhibition, % at 5.7 µM; actives 36% (n = 1,200); AID 1308;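 active = inhibition above the mean of solvent-only control wells plus 3 SD, cutoff set per campaign, cut at about 13% in these data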
STAT1 inh 2: STAT1 inhibition in STAT3 inhibitor counter-screen; NIH 3T3 STAT1-luciferase reporter, IFN-gamma induced, luminescence; shares compounds with STAT3 inh-1; AID 1317; inhibition, % at 5.7 µM; actives 27% (n = 1,200);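 active = inhibition above the mean plus 3 SD of solvent-only control wells, limit set per screening run, cut at about 16% in these data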
Each line names hits and unclear results; the compound was inactive in the other large screens (follow-up assays come after a bar, where shown). Hits are enriched below; roughly 2.1% of the tested compounds scored in any of these assays.

Cc1ccnc(NC(=O)C23CC4CC(CC(C4)C2)C3)c1	none
COc1cccc(-n2c(SCC(=O)N3CCCCC3)nc3c([nH]c4ccccc43)c2=O)c1	none (no result: STAT3 act, STAT3 inh-1)
Cc1ccc(S(=O)(=O)N2CCN(C(=O)c3ccc(OCc4c(C)noc4C)cc3)CC2)cc1	none
COc1ccc(C)cc1N(C(=O)c1ccc(F)cc1)c1nc2ccccc2s1	none
C[n+]1c2n(c3ccccc31)N=C(c1ccc(-c3ccccc3)cc1)CS2	STAT3 inh-1 66 | STAT3 inh-2 inactive | NFkB inh 2 inactive | STAT1 inh 2 29
Cn1c(=O)c2c(-c3ccccc3)n(Cc3ccccn3)cc2n(C)c1=O	none
c1ccc2oc(-c3csc(N4CCOCC4)n3)cc2c1	STAT3 inh-1 57.7 | STAT3 inh-2 inactive | NFkB inh 2 inactive | STAT1 inh 2 inactive
COc1ccc(C(=O)N=c2nc3ccccn3s2)cc1	STAT3 inh-1 57.2 | STAT3 inh-2 inactive | NFkB inh 2 inactive | STAT1 inh 2 inactive
CC1CCCCC1NS(=O)(=O)c1ccc(S(=O)(=O)NCc2ccncc2)cc1 (centres undefined)	STAT3 inh-1 73 | STAT3 inh-2 48 | NFkB inh 2 inactive | STAT1 inh 2 inactive
CC(=O)Nc1ccc2nc(NC(=O)c3cccnc3)sc2c1	none
O=C(CSc1ccccc1)Nc1ccccc1C(=O)O	none
COc1cccc(-c2nc3ccccc3s2)c1O	STAT3 inh-1 44 | STAT3 inh-2 inactive | NFkB inh 2 inactive | STAT1 inh 2 inactive
Cc1ccc(/C=C/C(=O)NC2=NCCS2)cc1	STAT3 inh-1 71 | STAT3 inh-2 inactive | NFkB inh 2 inactive | STAT1 inh 2 inactive
O=C(c1cc(-c2ccc(F)cc2)on1)N1CCCC1	STAT3 inh-1 46 | STAT3 inh-2 inactive | NFkB inh 2 inactive | STAT1 inh 2 inactive
O=C(Cc1ccc(Cl)cc1)Nc1ccncc1	STAT3 inh-1 52 | STAT3 inh-2 55 | NFkB inh 2 17 | STAT1 inh 2 21
Cn1c(=O)n(C)c2cc(C(=O)O)ccc21	none
Cc1ccc2nc(SCC(=O)Nc3ccc(F)c([N+](=O)[O-])c3)[nH]c2c1	none
CC(=O)Nc1ccc(Nc2cc(C)nc3c(-c4ccccc4)cnn23)cc1	STAT3 inh-1 55.2 | STAT3 inh-2 inactive | NFkB inh 2 inactive | STAT1 inh 2 inactive
CCC(O)C1CCN(C(=O)c2cc(COc3ccc4ncccc4c3)on2)CC1 (centres undefined)	STAT3 inh-1 84 | STAT3 inh-2 84 | NFkB inh 2 29 | STAT1 inh 2 27
COc1ccc(/C=N/Nc2nncc3ccccc23)cc1	STAT3 inh-1 64.2 | STAT3 inh-2 70.6 | NFkB inh 2 51.1 | STAT1 inh 2 33.0
O=C(Nc1ccc(-c2cn3ccsc3n2)cc1)c1ccc(F)c(S(=O)(=O)N2CCOCC2)c1	STAT3 inh-1 45 | STAT3 inh-2 inactive | NFkB inh 2 inactive | STAT1 inh 2 inactive
O=C(NC(=S)N1CCCc2ccccc21)c1ccc([N+](=O)[O-])cc1	none
CCOC(=O)c1[nH]c2ccc(OC)cc2c1NS(=O)(=O)c1ccc(OC)cc1OC	none
COc1ccc(/C=N\n2nnc3ccccc32)cc1	STAT3 inh-1 93 | STAT3 inh-2 62 | NFkB inh 2 32 | STAT1 inh 2 inactive
Cc1ccc(OCc2nc(-c3cccs3)no2)c([N+](=O)[O-])c1	STAT3 inh-1 50 | STAT3 inh-2 inactive | NFkB inh 2 inactive | STAT1 inh 2 inactive
Cn1c(=O)n(C)c2cc(/C=N/NC(=O)c3ccncc3)ccc21	none
CCOC(=O)c1cc(-c2ccc(OC)cc2)nn1-c1ccccc1C(=O)O	none (no result: STAT1 blocker, STAT3 act, STAT3 inh-1)
Cc1nn(-c2ccccc2)c(N)c1C(O)(CSc1nccn1C)C(F)(F)F (centres undefined)	none
O=C(c1cc(COc2c(F)cccc2F)on1)N1CCC(c2ccccc2F)C1 (centres undefined)	none
CC1CCN(S(=O)(=O)c2ccc(Oc3ccc([N+](=O)[O-])cc3)cc2)CC1	STAT3 inh-1 47.2 | STAT3 inh-2 inactive | NFkB inh 2 inactive | STAT1 inh 2 inactive
COc1ccc(OC)c(NC(=O)CSc2ncnc3c2cnn3-c2ccccc2Cl)c1	STAT3 inh-1 79 | STAT3 inh-2 81 | NFkB inh 2 31 | STAT1 inh 2 26
COc1ccc(OCCCC(=O)Nc2cccc(C(C)=O)c2)cc1	none
FC(F)(F)c1ccc(N2CCN(c3cc(-c4ccccc4)nc4ncnn34)CC2)nc1	STAT3 inh-1 48 | STAT3 inh-2 46 | NFkB inh 2 15 | STAT1 inh 2 27
Cc1cc(/C=C2\Cc3ccccc3C2=O)c(C)n1-c1ccccc1	STAT3 inh-1 71 | STAT3 inh-2 inactive | NFkB inh 2 inactive | STAT1 inh 2 inactive
COc1ccc(CCNC(=O)c2[nH]c(C)c(C(C)=O)c2C)cc1OC	none
COC(=O)c1ccc(C(=O)NC(=S)Nc2ccc3nc(SC)sc3c2)cc1	none
CCCOC(=O)c1ccc(OCC(O)Cn2c(C)nc3ccccc32)cc1 (centres undefined)	STAT3 inh-1 61 | STAT3 inh-2 63 | NFkB inh 2 20 | STAT1 inh 2 23
Cc1ccc(S(=O)(=O)/N=C(\N)Nc2nc(C)c3cc(C)c(C)cc3n2)cc1	STAT3 inh-1 44 | STAT3 inh-2 inactive | NFkB inh 2 inactive | STAT1 inh 2 inactive
Cc1ccc(CC(=O)Nc2ccncc2)cc1	STAT3 inh-1 46 | STAT3 inh-2 52 | NFkB inh 2 inactive | STAT1 inh 2 24
CCS(=O)(=O)c1ccc(N=Nc2ccc(O)c3ncccc23)c(OC)c1	STAT3 inh-1 55 | STAT3 inh-2 inactive | NFkB inh 2 inactive | STAT1 inh 2 inactive
CS(=O)(=O)N(Cc1ccc(Cl)cc1)c1ccc(C(=O)NCCC2=CCCCC2)cc1	none
O=[N+]([O-])c1cc(S(=O)(=O)C(F)(F)F)ccc1Sc1nc2ccccc2s1	none
NC(=O)c1ccsc1NC(=O)c1ccc(N2CCCC2=O)cc1	STAT3 inh-1 62 | STAT3 inh-2 inactive | NFkB inh 2 inactive | STAT1 inh 2 inactive
Cc1ccc(C)n1-c1ccc(-c2ccnc(N)n2)cc1	STAT3 inh-1 45 | STAT3 inh-2 inactive | NFkB inh 2 inactive | STAT1 inh 2 inactive
Cc1cc(C(=O)CSc2ncccn2)c(C)n1Cc1ccco1	none
CCOC(=O)c1[nH]c2c(c1C)C(=O)CC(c1ccc(OC)c(OC)c1)C2 (centres undefined)	none
